Common to all, as to settings: stereoisomer not certain
In test [1] the target is T1, UniProt Q924H8.
T1 sequence (whole entry): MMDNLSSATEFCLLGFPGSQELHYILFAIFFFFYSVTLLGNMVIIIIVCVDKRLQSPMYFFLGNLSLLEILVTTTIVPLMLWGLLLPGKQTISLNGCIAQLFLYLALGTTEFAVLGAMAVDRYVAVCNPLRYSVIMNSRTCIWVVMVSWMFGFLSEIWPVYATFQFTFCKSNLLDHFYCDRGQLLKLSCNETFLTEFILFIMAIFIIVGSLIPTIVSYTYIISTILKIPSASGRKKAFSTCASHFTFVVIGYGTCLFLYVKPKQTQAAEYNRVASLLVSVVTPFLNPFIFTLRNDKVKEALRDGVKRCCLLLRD
A digest of the protocol:
(§1)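 Each receptor–molecule pair is labelled responsive or non-responsive (inactive) according to whether the original authors judged the measured signal statistically different from baseline. The data were taken from the main text and supplementary material of published papers and checked for typos and inconsistencies. Assay methods differed by source, with transient luciferase assays in mammalian cell lines being common.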

Test [2] addresses T2, UniProt Q99NH4.
T2 sequence (whole entry): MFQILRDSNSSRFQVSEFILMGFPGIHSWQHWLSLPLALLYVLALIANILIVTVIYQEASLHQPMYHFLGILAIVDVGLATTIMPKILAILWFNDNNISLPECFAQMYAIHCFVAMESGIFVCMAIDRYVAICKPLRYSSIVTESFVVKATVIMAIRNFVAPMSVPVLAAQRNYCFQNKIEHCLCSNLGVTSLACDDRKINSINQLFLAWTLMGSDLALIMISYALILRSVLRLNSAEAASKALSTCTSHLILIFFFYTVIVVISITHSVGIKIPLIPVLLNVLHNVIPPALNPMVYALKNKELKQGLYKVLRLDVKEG
A digest of the protocol: as §1

For test [3], the target named is T3, UniProt Q9EPN9.
T3 sequence (whole entry): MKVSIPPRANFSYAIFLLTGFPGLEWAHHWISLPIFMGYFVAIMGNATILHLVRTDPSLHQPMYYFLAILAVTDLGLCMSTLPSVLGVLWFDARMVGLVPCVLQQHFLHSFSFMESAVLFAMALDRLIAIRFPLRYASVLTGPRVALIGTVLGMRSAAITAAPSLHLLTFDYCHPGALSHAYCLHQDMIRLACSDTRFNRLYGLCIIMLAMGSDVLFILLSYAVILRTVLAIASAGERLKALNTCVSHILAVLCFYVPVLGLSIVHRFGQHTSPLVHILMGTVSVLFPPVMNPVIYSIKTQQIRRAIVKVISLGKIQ
In a few lines:
as §1

Test [4] addresses UniProt Q9R0K2. In a few lines: as §1
Test [5] deals with T4, UniProt Q9WU86.
T4 sequence (whole entry): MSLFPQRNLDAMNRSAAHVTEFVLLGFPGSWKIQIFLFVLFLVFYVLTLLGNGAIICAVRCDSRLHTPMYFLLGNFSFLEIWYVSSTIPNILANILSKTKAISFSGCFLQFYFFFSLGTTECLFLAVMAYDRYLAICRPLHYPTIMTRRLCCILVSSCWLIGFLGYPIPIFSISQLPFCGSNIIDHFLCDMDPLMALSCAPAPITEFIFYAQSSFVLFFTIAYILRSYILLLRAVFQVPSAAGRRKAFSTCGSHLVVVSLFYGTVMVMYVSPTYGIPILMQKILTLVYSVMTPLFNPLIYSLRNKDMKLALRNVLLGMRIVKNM
A digest of the protocol:
as §1

Test [6] addresses UniProt Q9WVD9. A digest of the protocol:
as §1

The target in test [7] is T5, UniProt Q9WVN5.
T5 sequence (whole entry): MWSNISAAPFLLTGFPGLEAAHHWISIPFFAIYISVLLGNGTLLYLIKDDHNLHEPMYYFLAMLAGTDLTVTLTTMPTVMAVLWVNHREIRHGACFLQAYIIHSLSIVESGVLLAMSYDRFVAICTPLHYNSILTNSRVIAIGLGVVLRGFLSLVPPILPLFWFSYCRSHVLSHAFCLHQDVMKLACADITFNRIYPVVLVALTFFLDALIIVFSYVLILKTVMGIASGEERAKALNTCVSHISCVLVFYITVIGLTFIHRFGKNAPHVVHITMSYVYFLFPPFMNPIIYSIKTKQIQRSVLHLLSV
In a few lines: as §1

Test [8] deals with T6, UniProt Q924X8.
T6 sequence (whole entry): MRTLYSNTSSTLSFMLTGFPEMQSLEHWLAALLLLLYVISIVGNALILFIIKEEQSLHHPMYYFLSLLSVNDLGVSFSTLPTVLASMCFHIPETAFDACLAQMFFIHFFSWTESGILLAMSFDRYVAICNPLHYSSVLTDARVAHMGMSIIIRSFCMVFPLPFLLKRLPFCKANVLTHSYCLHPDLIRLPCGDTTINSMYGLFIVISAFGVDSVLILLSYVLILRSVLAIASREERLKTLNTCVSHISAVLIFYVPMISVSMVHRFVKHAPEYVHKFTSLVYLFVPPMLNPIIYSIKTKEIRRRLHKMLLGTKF
A digest of the protocol:
as §1

For test [9], the target named is T7, UniProt Q9WU94.
T7 sequence (whole entry): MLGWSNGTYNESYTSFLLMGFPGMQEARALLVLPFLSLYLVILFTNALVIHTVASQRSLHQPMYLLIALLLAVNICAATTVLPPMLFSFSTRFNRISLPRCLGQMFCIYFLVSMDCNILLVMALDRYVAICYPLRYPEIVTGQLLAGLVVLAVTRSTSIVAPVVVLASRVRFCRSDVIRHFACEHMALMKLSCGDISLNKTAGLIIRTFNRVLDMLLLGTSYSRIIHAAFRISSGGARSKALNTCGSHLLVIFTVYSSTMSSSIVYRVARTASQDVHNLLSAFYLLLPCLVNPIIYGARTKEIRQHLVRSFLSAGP
A digest of the protocol: as §1

Test [10] has as its target T8, UniProt Q9WVD7.
T8 sequence (whole entry): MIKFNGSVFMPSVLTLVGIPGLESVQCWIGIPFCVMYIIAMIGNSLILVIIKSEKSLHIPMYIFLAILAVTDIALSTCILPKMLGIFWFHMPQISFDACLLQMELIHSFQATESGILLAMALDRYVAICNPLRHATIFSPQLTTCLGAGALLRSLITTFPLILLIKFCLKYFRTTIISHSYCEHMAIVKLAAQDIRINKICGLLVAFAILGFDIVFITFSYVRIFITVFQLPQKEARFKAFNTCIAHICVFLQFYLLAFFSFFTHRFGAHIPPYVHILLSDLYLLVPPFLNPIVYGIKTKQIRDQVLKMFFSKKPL
A digest of the protocol: as §1
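Also: active if original authors judged signal statistically different from baseline.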

UniProt Q9WVD9, sequence (Q9WVD9 as listed by the source): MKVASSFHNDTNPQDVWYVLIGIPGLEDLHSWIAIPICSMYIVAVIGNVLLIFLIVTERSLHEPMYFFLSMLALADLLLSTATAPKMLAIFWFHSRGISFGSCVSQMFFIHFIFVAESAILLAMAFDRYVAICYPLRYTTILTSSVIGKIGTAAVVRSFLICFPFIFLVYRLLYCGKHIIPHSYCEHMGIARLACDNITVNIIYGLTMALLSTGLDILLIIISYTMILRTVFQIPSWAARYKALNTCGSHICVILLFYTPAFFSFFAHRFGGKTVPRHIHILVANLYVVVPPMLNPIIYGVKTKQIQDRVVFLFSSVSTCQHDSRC
UniProt Q9R0K2, sequence (Q9R0K2 as listed by the source): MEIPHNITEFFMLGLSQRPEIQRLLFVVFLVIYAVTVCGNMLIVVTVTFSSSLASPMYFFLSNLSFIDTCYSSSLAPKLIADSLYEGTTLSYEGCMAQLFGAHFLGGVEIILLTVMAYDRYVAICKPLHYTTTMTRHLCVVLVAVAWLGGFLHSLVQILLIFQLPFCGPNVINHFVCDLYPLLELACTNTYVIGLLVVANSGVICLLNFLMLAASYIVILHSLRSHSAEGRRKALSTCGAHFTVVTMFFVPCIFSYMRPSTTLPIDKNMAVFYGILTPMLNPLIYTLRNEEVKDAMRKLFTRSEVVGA

In the case of `O=C(O)CCCCCCCCC(=O)O`, the “odorant receptor agonist call” value in test [1] and in test [2] was “inactive” in each case.

`CCCCC(C)=O`: the “odorant receptor agonist call” value in [1], in test [3], in [4], in [5], in test [6] and in [7] was “inactive” throughout.

Regarding `CC(CC=O)CCCC(C)(C)O` (stereo unspecified), the “odorant receptor agonist call” value in test [1] is “inactive”.

As to `O=C([O-])CCCCCCCC(=O)[O-].[H+].[H+]`, the “odorant receptor agonist call” value in [1], in [2] and in test [10] was “inactive” in each case. Moreover, the “odorant receptor agonist call” value in [8] and in [9] was “active” in each case.

On to `CCc1occc(=O)c1O`, for which the “odorant receptor agonist call” value in test [1] is “inactive”.

In the case of `CCCCCCCO`, the “odorant receptor agonist call” value in test [1], in test [8], in [2], in test [3], in test [4] and in [5] was “inactive” in each case. Moreover, the “odorant receptor agonist call” value in test [9], in [10], in test [6] and in [7] was “inactive” in each case.

Regarding `O=C([O-])CCCCCCC(=O)[O-].[H+].[H+]`, the “odorant receptor agonist call” value in test [1], in [2], in [9] and in test [10] was “inactive” in each case. In addition, the “odorant receptor agonist call” value in [8] is “active”.

For the molecule `CNc1ccccc1C(=O)OC`, the “odorant receptor agonist call” value in [1] is “inactive”.

For the molecule `O=C1CCOc2ccccc21`, the “odorant receptor agonist call” value in [1], in test [3], in [4], in test [5], in test [6] and in test [7] was “inactive” throughout.

Regarding `CC(C)CCN`, the “odorant receptor agonist call” value in test [1] was “inactive”.

On to `Cc1c(C)c(C)c(C=O)c(C)c1C`, for which, in test [1], the “odorant receptor agonist call” value was “inactive”.

Turning to `CCOC(=O)C(C)C`, the “odorant receptor agonist call” value in [1], in test [3], in test [4], in test [5], in test [6] and in test [7] was “inactive” each time.

In the case of `CC(=O)OCC=C(C)C`, the “odorant receptor agonist call” value in test [1], in test [3], in [4], in test [5], in test [6] and in test [7] was “inactive” in each case.

Consider `CCCCCCC=CC=O`, for which the “odorant receptor agonist call” value in test [1] is “inactive”.

Take `CCC(=O)O`: the “odorant receptor agonist call” value in test [1], in test [3], in test [4], in test [5], in test [6] and in test [7] was “inactive” throughout.

For the molecule `CCCCCCO`, the “odorant receptor agonist call” value in test [1], in test [8], in test [2], in [3], in [4] and in [5] was “inactive” each time. Besides, the “odorant receptor agonist call” value in test [9], in [10], in test [6] and in test [7] was “inactive” each time.

Take `CSSSC`: the “odorant receptor agonist call” value in [1] is “inactive”.

Take `CCCCCCCCC(=O)O`: the “odorant receptor agonist call” value in test [1], in [8], in [3], in [4], in test [5] and in test [9] was “inactive” each time. Also, the “odorant receptor agonist call” value in test [6] and in test [7] was “inactive” in each case. In addition, the “odorant receptor agonist call” value in [2] and in [10] was “active” each time.

For the molecule `CCCCCCCCCO`, the “odorant receptor agonist call” value in test [1], in test [8], in [3], in [4], in test [5] and in [9] was “inactive” throughout. Moreover, the “odorant receptor agonist call” value in test [6] and in test [7] was “inactive” each time. The “odorant receptor agonist call” value in [10] was “active”.

On to `C=C(CC)CCCC(C)(C)O`, for which the “odorant receptor agonist call” value in test [1] is “inactive”.

Regarding `CCCCCC(C=O)=Cc1ccccc1`, in test [1], the “odorant receptor agonist call” value was “inactive”.

Take `CCCCCC(=O)CC`: the “odorant receptor agonist call” value in test [1], in [3], in test [4], in [5], in test [6] and in test [7] was “inactive” in each case.

Values taken from the M2OR odorant receptor database.
